One may read the inhibition as the relative decrease from the control value, in per cent. The term pKb denotes the Kb on a negative log10 scale, so that one unit is a factor of ten. As a reminder, the solubility is the concentration that dissolves in the medium under given conditions. In general, clearance refers to a measure of how efficiently the substance is removed, as volume per time. A low value points to a low capacity for elimination. For orientation: bioavailability means dose-corrected exposure relative to a reference, in per cent. Lower therefore signals little systemic uptake. One may read the half-life as the time in which the quantity being followed falls by half. A low value points to fast loss.

The text below walks through data of ChEMBL document CHEMBL1153543, “Discovery of novel protease activated receptors 1 antagonists with potent antithrombotic activity in vivo” (J Med Chem, 2009).

Series [1] relates to CHO. Kind of series: Inhibition of SFLLR-NH2-induced calcium release in CHO cells at 10 uM treated prior to SFLLR-NH2 challenge […] by FLIPR assay. Type of series: functional. The settings on record: Cricetulus griseus. The gist of the method: (§1)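 FLIPR fluorescence assay in CHO cells. Calcium release is evoked by 1 μM SFLLR-NH₂, the PAR1-selective agonist peptide. Compound effect is given as % inhibition at 10 μM or, for competitive antagonists, as a calculated pA₂.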

The next series deals with Platelet. Kind of series: Inhibition of SFLLR-induced human platelet aggregation. Type of series: functional.
The test system of series [2] is Rattus norvegicus. In words: Increase in occlusion time of arteriovenous shunt in Crl; OFA Sprague-Dawley rat at 40 mg/kg, po. The series is classed as functional. The gist of the method: (§2)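 Anesthetized rats; extracorporeal shunt from left carotid artery to right jugular vein, silk thread in the central portion as thrombogenic substrate. A thermal microprobe on the central shunt section gives time to occlusion, seen as a sharp temperature drop. Compound given iv at 1.25 mg/kg or orally at 40 mg/kg. Result expressed as % increase in occlusion time.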

For series [3], the system named is CHO. Kind of series: Inhibition of SFLLR-NH2-induced calcium release in CHO cells treated prior to SFLLR-NH2 challenge […] by FLIPR assay. The series is classed as functional, cell-based. Particulars: Cricetulus griseus, read-out: pA2 (converted). The gist of the method: as §1
Series [4] concerns Rattus norvegicus. Kind of series: Increase in occlusion time of arteriovenous shunt in Crl: OFA Sprague-Dawley rat at 1.25 mg/kg, iv. Type of series: functional. The gist of the method:
as §2

A short description of series [5]: Solubility in water. Type of series: physicochemical. The gist of the method: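 Aqueous solubility was determined on the hydrochloride salt and expressed in mg/mL.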
Series [6] in a line: Selectivity for PAR1 to PAR2.
The target in series [7] is Proteinase-activated receptor 2 (Homo sapiens) (UniProt P55085). In words: Antagonist activity at PAR2 expressed in Cos7 cells assessed as SLIGRl-mediated SRE-luciferase activity. The series is classed as functional, cell-based. The settings on record: COS-7.
Series [8] is described as follows: Clearance in rat. Type of series: ADME, organism-based. Particulars: in vivo. The gist of the method: (§3)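 Rat pharmacokinetic parameters were determined on the hydrochloride salt of each compound.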
The target of series [9] is T1, Proteinase-activated receptor 1 (Homo sapiens) (UniProt P25116).
T1 sequence (whole entry): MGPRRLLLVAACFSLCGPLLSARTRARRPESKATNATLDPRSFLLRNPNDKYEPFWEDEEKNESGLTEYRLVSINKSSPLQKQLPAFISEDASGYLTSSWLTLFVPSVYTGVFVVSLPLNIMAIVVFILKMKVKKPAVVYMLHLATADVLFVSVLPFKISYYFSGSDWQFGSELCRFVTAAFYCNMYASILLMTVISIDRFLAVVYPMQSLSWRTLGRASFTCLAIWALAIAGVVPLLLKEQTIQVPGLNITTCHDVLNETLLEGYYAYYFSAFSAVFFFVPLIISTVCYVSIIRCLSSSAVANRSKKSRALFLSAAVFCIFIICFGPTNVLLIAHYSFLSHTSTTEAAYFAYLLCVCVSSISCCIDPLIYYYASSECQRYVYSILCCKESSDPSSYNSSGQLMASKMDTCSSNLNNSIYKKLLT
In words: Antagonist activity at PAR1 expressed in Cos7 cells assessed as SFLLR-mediated SRE-luciferase activity. Type of series: functional, cell-based. The settings on record: COS-7.

Series [10] is described as follows: Selectivity for PAR1 to PAR4.
The nature of series [11]: Oral bioavailability in rat. The series is classed as ADME, organism-based. Particulars: in vivo. The gist of the method:
as §3

Series [12] addresses T2, Proteinase-activated receptor 4 (Homo sapiens) (UniProt Q96RI0).
T2 sequence (whole entry): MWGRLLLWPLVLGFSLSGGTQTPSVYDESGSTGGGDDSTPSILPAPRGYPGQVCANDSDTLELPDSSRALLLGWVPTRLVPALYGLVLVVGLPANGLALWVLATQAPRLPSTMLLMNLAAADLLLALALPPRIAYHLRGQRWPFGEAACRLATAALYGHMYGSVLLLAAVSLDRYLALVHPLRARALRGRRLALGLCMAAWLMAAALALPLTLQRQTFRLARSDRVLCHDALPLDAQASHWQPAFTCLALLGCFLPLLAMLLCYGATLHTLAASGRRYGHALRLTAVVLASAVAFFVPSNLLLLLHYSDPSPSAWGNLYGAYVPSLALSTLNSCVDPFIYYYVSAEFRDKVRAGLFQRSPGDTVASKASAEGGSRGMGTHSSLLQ
Kind of series: Antagonist activity at PAR4 expressed in Cos7 cells assessed as AYPGKF-mediated SRE-luciferase activity. Type of series: functional, cell-based. Particulars: COS-7.

Series [13] is described as follows: Half life in rat plasma at 1 mg/kg, iv and 5 mg/kg, po. The series is classed as ADME, organism-based. The gist of the method:
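Plasma half-life was measured in male rats dosed iv at 1 mg/kg and po at 5 mg/kg. The value is the mean over three rats.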

Values after ≈ are worked out from the molar mass of the structure shown.

Sequence of Proteinase-activated receptor 2 (Homo sapiens) (P55085 whole entry): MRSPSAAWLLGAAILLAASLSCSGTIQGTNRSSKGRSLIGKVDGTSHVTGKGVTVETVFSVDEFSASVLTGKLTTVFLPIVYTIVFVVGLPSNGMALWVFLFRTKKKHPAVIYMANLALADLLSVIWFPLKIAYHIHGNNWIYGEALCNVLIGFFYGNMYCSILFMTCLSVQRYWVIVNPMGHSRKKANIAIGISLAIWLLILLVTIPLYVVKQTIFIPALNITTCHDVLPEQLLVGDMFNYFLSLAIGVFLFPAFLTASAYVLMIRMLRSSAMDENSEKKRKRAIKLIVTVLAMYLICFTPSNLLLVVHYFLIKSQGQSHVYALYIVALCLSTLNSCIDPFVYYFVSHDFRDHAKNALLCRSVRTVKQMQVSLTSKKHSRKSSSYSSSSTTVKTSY

As to `Nc1ccccc1/C=C/C(=O)N1CCN(Cc2ccc(F)cc2)CC1`, the inhibition at 10 µM in the series on CHO [1] stood at 7.4%.
Consider `CCOc1cc2c(cc1C(=O)NC)C(=N)N(CC(=O)c1cc(C(C)(C)C)c(O)c(C(C)(C)C)c1)C2`, for which the pKb in the series with Platelet is 8.18. For the same compound, the Activity in the series with Rattus norvegicus [2] is 43%; in the series with Rattus norvegicus [4], 27%. Further, the Kb in the series on CHO [3] was 141 nM.
In the case of `O=C(/C=C/C=C/c1ccccc1[N+](=O)[O-])N1CCN(Cc2ccc(F)cc2)CC1`, the inhibition at 10 µM in the series with CHO [1] came to 59.4%.
Same read-out and setting: for `O=C(/C=C/c1ccccc1Br)N1CCN(Cc2ccc(F)cc2)CC1` the value was 93.1%; for `O=C(CCc1ccccc1[N+](=O)[O-])N1CCN(Cc2ccc(F)cc2)CC1`, 45.3%.
With `Cc1cccc(CN2CCN(C(=O)/C=C/c3c(F)cccc3F)CC2)c1`, in the series with CHO [1], the inhibition at 10 µM was 86.2%.
In the case of `O=C(/C=C/c1c(F)cccc1F)N1CCN(C(=O)C2CCCCCC2)CC1`, the Activity in the series with Rattus norvegicus [2] was found to be 0%; with Rattus norvegicus [4], 14%. The inhibition at 10 µM with CHO [1] turned out to be 98.9%. In the series on CHO [3], the Kb is 214 nM.
Turning to `O=C(C#Cc1ccccc1[N+](=O)[O-])N1CCN(Cc2ccc(F)cc2)CC1`, the inhibition at 10 µM in the series with CHO [1] came out at 28.6%.
The same measure, in the same setting: for `O=C(/C=C/c1ccccc1[N+](=O)[O-])N1CCCN(Cc2ccc(F)cc2)CC1` the value was 38.2%; for `O=C(/C=C/c1ccccc1[N+](=O)[O-])N1CCN(Cc2ccc(F)cc2)C(=O)C1`, 26.7%.
On the same count and under the same terms, to `O=C(/C=C/c1ccccc1[N+](=O)[O-])N1CCN(c2cccc(Cl)c2)CC1` belongs 97.1%; to `O=C(/C=C/c1ccccc1[N+](=O)[O-])N1CCN(S(=O)(=O)c2ccccc2F)CC1`, 0%; to `O=C(/C=C/c1ccccc1[N+](=O)[O-])N1CCN(C(=O)C2CCCCCC2)CC1`, 99.9%.
For the compound `N#Cc1ccc(N2CCN(C(=O)/C=C/c3ccccc3[N+](=O)[O-])CC2)cc1`, the inhibition at 10 µM in the series with CHO [1] is 18.8%.
Turning to `O=C(/C=C/c1ccccc1Cl)N1CCN(Cc2ccc(F)cc2)CC1`, the solubility in series [5] worked out at 1700 µg/mL (≈ 4.74 mM). The results for the Selectivity ratio in series [6] and in series [10] were 15 and 5, respectively. Besides, the pKb was determined as 4.45 in series [7], 5.52 with Platelet, 5.55 in series [9] and 4.91 in series [12]. This compound showed a clearance in series [8] of 40 mL/min/kg. The compound further returned a bioavailability in [11] of 43%. The compound also had a half-life in [13] of 2.17 h. Besides, the Activity came to 59% in the series with Rattus norvegicus [2] and 28% with Rattus norvegicus [4]. The inhibition at 10 µM with CHO [1] turned out to be 92.8%. For the same compound, the Kb in the series on CHO [3] was 214 nM.
With `O=C(/C=C/c1ccccc1[N+](=O)[O-])N1CCC(NCc2ccc(F)cc2)CC1`, in the series on CHO [1], the inhibition at 10 µM is 0%.
Compound `N#Cc1ccccc1/C=C/C(=O)N1CCN(C(=O)C2CCCCCC2)CC1` gave a pKb with Platelet of 5.17. In addition, the inhibition at 10 µM in the series with CHO [1] was 92.6%. The Kb with CHO [3] was 87.1 nM. The same compound came in with an Activity with Rattus norvegicus [4] of 19%.
Compound `O=C(/C=C/c1ccccc1[N+](=O)[O-])N1CCN(CC2CCCCC2)CC1` had a negative-log Kb (pKb) in the series with Platelet of 5.31. Further, the inhibition at 10 µM with CHO [1] worked out at 91.5%. The Kb in the series with CHO [3] was 490 nM. The same compound returned an Activity with Rattus norvegicus [4] of 29%.
Consider `Cc1cccc(CN2CCN(C(=O)/C=C/c3ccccc3[N+](=O)[O-])CC2)c1`, for which the inhibition at 10 µM with CHO [1] stood at 72.4%.
In series [5], `N#Cc1ccccc1/C=C/C=C/C(=O)N1CCN(c2ccccn2)CC1` showed a solubility of 2500 µg/mL (≈ 7.26 mM). Moreover, the Selectivity ratio in [6] is 15; in series [10] it was 5. The negative-log Kb (pKb) worked out at 4.39 in [7], 5.3 with Platelet, 5.6 in [9] and 4.93 in series [12]. The compound also had a clearance in series [8] of 6 mL/min/kg. Moreover, the bioavailability in series [11] came out at 42%. The same compound returned a half-life in [13] of 2.78 h. The Activity with Rattus norvegicus [2] stood at 54%; in the series with Rattus norvegicus [4], 58%. For the same compound, the inhibition at 10 µM in the series with CHO [1] was found to be 98.7%. The Kb with CHO [3] was 324 nM.
Turning to `N#Cc1ccccc1/C=C/C(=O)N1CCN(Cc2ccc(F)cc2)CC1`, the inhibition at 10 µM with CHO [1] worked out at 85.4%.
Regarding `O=C(/C=C/C=C/c1ccccc1[N+](=O)[O-])N1CCN(C2CCCC2)CC1`, the pKb with Platelet came to 5.5. Also, the Activity in the series with Rattus norvegicus [2] is recorded as 7%; in the series on Rattus norvegicus [4] it was 44%. In addition, the inhibition at 10 µM with CHO [1] worked out at 91.7%. Besides, the Kb in the series with CHO [3] was 69.2 nM.
With `O=C(/C=C/c1c(F)cccc1F)N1CCN(Cc2ccc(F)c(F)c2)CC1`, in the series on CHO [1], the inhibition at 10 µM was found to be 73.1%.
Take `Cc1ccc(CN2CCN(C(=O)/C=C/c3c(F)cccc3F)CC2)cc1C`: the inhibition at 10 µM with CHO [1] stood at 65.3%.
Still for that read-out and setting: for `O=C(/C=C/C=C/c1ccccc1Cl)N1CCCN(Cc2ccc(F)cc2)CC1` the value was 37.8%; for `O=C(/C=C/c1ccccc1[N+](=O)[O-])N1CCN(Cc2ccncc2)CC1`, 0%.
Regarding `O=C(/C=C/c1ccccc1[N+](=O)[O-])N1CCN(Cc2ccc(F)cc2)CC1`, the inhibition at 10 µM in the series on CHO [1] stood at 88.6%.
Same read-out and setting: to `O=C(/C=C/c1ccccc1[N+](=O)[O-])N1CCN(C(=O)NC2CCCCC2)CC1` belongs 39.2%; to `O=C(/C=C/c1cccc(Cl)c1)N1CCN(Cc2ccc(F)cc2)CC1`, 0.7%.
Take `O=C(/C=C/C=C/c1ccccc1[N+](=O)[O-])N1CCN(c2ccccc2)CC1`: the pKb in the series on Platelet is 5.65. Also, the inhibition at 10 µM with CHO [1] is 100%. For the same compound, in the series with CHO [3], the Kb was 58.9 nM. In the series on Rattus norvegicus [4], this compound had an Activity of 3%.
Take `O=C(/C=C/c1ccccc1Cl)C1CCN(Cc2ccc(F)cc2)CC1`: the inhibition at 10 µM with CHO [1] is 15.8%.
